Two compounds from ChEMBL document CHEMBL4196009, “Novel vitexin-inspired scaffold against leukemia” (Eur J Med Chem, 2018) can be followed below.

pEC50: −log10 of the molar value. The source made the active and inactive calls. No cut-off for these calls is given here.

The subject of one assay is SEM cells. Put plainly: Antiproliferative activity against human SEM cells after 72 hrs by CelTiter-Glo assay. It is filed as functional, cell-based.
Assay [1] concerns SUP-B15. As to the kind of experiment: Antiproliferative activity against human SUP-B15 cells after 72 hrs by CelTiter-Glo assay. It is filed as functional, cell-based. As to conditions: SUP-B15, 72 h.
For assay [2], the system named is KOPN-8. Put plainly: Induction of apoptosis in human KOPN8 cells assessed as effect on Mcl-1 level at 30 uM after 3 hrs by Western blot analysis relative to control. It is filed as functional. In a few lines: (§1)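 KOPN-8 cells were exposed to compound for 3 h and 24 h, with or without N-acetylcysteine added to a parallel set as antioxidant. Lysates were analysed by Western blot for cleaved PARP, Mcl-1, Ser-2-phosphorylated RNAPII CTD, cMyc, total Rb and pRb. Signals were compared against controls for dose-dependent change.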

A further assay has as its system HepG2. Put plainly: Antiproliferative activity against human HepG2 cells after 72 hrs by CelTiter-Glo assay. It is filed as functional, cell-based. As to conditions: HepG2, 72 h.
The next assay deals with MCF7. Put plainly: Induction of oxidative stress in human MCF7 cells transfected with mRuby-Mito-7 with fugene assessed as increase in intracellular total ROS levels at 50 uM treated 30 mins post NAC addition measured after 1 hr by fluorimetric analysis. It is filed as functional, cell-based. The essentials: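 MCF-7 cells carried an mRuby-Cox8A mitochondrial label. They were exposed to 50 of compound, alone or together with 50 of N-acetylcysteine, for 1 h. Cells were then stained with CellROX green (ex/em 485/520 nm) plus Hoechst 33342 nuclear stain. Total and mitochondrial ROS fluorescence was imaged in live cells and quantified relative to control.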

The subject of a further assay is UoC-B1. Put plainly: Antiproliferative activity against human UOCB1 cells after 72 hrs by CelTiter-Glo assay. It is filed as functional, cell-based. As to conditions: UoC-B1, 72 h.
The next assay deals with BJ. Put plainly: Antiproliferative activity against human BJ cells after 72 hrs by CelTiter-Glo assay. It is filed as cell-based.
Assay [3] has as its system KOPN-8. As to the kind of experiment: Induction of apoptosis in human KOPN8 cells assessed as upregulation of cleaved PARP level after 3 to 24 hrs by Western blot analysis. It is filed as functional, cell-based. The essentials: as §1
A general note: A western blot detects proteins with antibodies after separation by electrophoresis.

Assay [4] deals with KOPN-8. Put plainly: Effect on c-Myc expression in human KOPN8 cells at 100 uM pre-treated with NAC for 1 hr and measured after 24 hrs by Western blot analysis relative to control. It is filed as functional.
The subject of assay [5] is KOPN-8. Put plainly: Induction of apoptosis in human KOPN8 cells assessed as effect on Mcl-1 level at 100 uM pre-treated with NAC for 1 hr and measured after 3 hrs by Western blot analysis relative to control. It is filed as functional. The essentials:
as §1

Assay [6] has as its system KOPN-8. Put plainly: Induction of apoptosis in human KOPN8 cells assessed as viable cells at 10 uM after 24 hrs by Annexin V-FITC/propidium iodide staining-based flow cytometry (reference value: 85.2%). It is filed as functional. As to conditions: KOPN-8, 24 h, read-out: Activity. In a few lines:
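KOPN-8 cells were treated for 24 h, with a DMSO vehicle control and a staurosporine positive control. Cells were stained with FITC-Annexin V and propidium iodide and analysed by flow cytometry. Quadrant gating separated viable, early apoptotic, late apoptotic (Q2) and necrotic populations.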
On the technique in general: In flow cytometry, cells or beads pass a laser one at a time.

The next assay is filed under the species Homo sapiens. Put plainly: Inhibition of RNA polymerase 2 C-terminal domain phosphorylation at Ser2 residue in human KOPN8 cells at 100 uM after 3 hrs by Western blot analysis relative to control. It is filed as cell-based. In a few lines:
as §1

In assay [7] the test system is KOPN-8. As to the kind of experiment: Antiproliferative activity against human KOPN8 cells after 72 hrs by CelTiter-Glo assay. It is filed as functional, cell-based. As to conditions: KOPN-8, 72 h.
Assay [8] concerns KOPN-8. Put plainly: Effect on c-Myc expression in human KOPN8 cells at 30 uM after 3 hrs by Western blot analysis relative to control. It is filed as functional. The essentials: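 KOPN-8 cells were treated at 10–100 µM final, with or without N-acetylcysteine co-addition, for 3 h and 24 h. Lysates were analysed by Western blot for PARP cleavage, Mcl-1, phospho-Ser2 RNAPII CTD, c-Myc, total Rb and pRb. Levels are relative to the vehicle control.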

In assay [9] the test system is KOPN-8. As to the kind of experiment: Cell cycle arrest in human KOPN8 cells assessed as accumulation at S phase at 10 uM after 24 hrs by propidium iodide staining-based flow cytometry (reference value: 66.56%). It is filed as functional. The essentials:
(§2)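 KOPN-8 cells treated 24 h alongside a DMSO vehicle and a staurosporine (2.0 µM) positive control. Apoptosis was scored by FITC Annexin V / propidium iodide flow cytometry with quadrant gating (early, late apoptotic). DNA content was measured by PI staining to give the percentage of cells in G0/G1, S and G2/M. Groups were compared by t-test; error bars are SD.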

Assay [10] deals with KOPN-8. Put plainly: Induction of apoptosis in human KOPN8 cells assessed as effect on Mcl-1 level at 0.5 uM after 24 hrs by Western blot analysis relative to control. It is filed as functional.
In assay [11] the test system is KOPN-8. As to the kind of experiment: Cell cycle arrest in human KOPN8 cells assessed as accumulation at S phase at 5 uM after 24 hrs by propidium iodide staining-based flow cytometry (reference value: 66.56%). It is filed as functional. In a few lines:
as §2

The test system of assay [12] is SUP-B15. As to the kind of experiment: Induction of apoptosis in human SUP-B15 cells assessed as viable cells at 5 uM after 24 hrs by Annexin V-FITC/propidium iodide staining-based flow cytometry (reference value: 82.8%). As to conditions: SUP-B15, 24 h, read-out: Activity. It is filed as functional.
Assay [13] deals with MDA-MB-231. As to the kind of experiment: Cell cycle arrest in human MDA-MB-231 cells assessed as accumulation at G0/G1 phase at 5 uM after 24 hrs by propidium iodide staining-based flow cytometry (reference value: 70.47%). It is filed as functional.
Assay [14] deals with MDA-MB-231. Put plainly: Cell cycle arrest in human MDA-MB-231 cells assessed as accumulation at S phase at 5 uM after 24 hrs by propidium iodide staining-based flow cytometry (reference value: 20.15%). It is filed as functional.

The pEC50 is −log10 of the EC50, conventionally taken in molar units. As for `COc1ccc(-c2c(I)c(=O)c3c(OC)cc(OC)cc3n2S(=O)(=O)c2ccc(OC)cc2)cc1`, the pEC50 was 5.26 in the assay with SEM cells; 4.91 with SUP-B15 [1]; less than 4.76 in the assay on HepG2; 5.59 in the assay with UoC-B1; less than 4.46 in the assay with BJ; 5.07 in the assay on KOPN-8 [7]. The “fold change (FC)” value with KOPN-8 [2] came to 0.6; in the assay with KOPN-8 [4], 0.1; with KOPN-8 [5], 0.5; in the assay listed under Homo sapiens, 1.4; in the assay with KOPN-8 [8] it was 0.6. In addition, in the assay on MCF7, the outcome was inactive. The Activity entry was “Dose-dependent effect” with KOPN-8 [3] and 25.66% in the assay with KOPN-8 [9]. Besides, the viability at 10 µM with KOPN-8 [6] was determined as 8.5%.
On to `CN(C)C(=O)c1cc2cnc(Nc3ccc(N4CCNCC4)cn3)nc2n1C1CCCC1` [RIBOCICLIB], for which the negative-log EC50 (pEC50) was 6.34 in the assay with SEM cells; less than 4.18 in the assay with SUP-B15 [1]; 6.54 with HepG2; less than 4.18 in the assay with UoC-B1; less than 4.18 in the assay with BJ; 6.30 with KOPN-8 [7]. For the same compound, the “fold change (FC)” value in the assay on KOPN-8 [10] amounted to 1.1. In addition, the Activity is 25.55% with KOPN-8 [11], 90.85% in the assay on MDA-MB-231 [13] and 4.64% in the assay on MDA-MB-231 [14]. In addition, in the assay with SUP-B15 [12], the viability at 5 µM worked out at 35.4%.
